Assay results taken from ChEMBL document CHEMBL4041542, “Synthesis and biological characterisation of ester and amide derivatives of fusidic acid as antiplasmodial agents” (Bioorg Med Chem Lett, 2017).

Key:
[1] = test system: Plasmodium falciparum; test: Potency index, ratio of fusidic acid IC50 to compound IC50 for chloroquine-sensitive Plasmodium falciparum NF54; type: functional
In short: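 Chloroquine-sensitive P. falciparum NF54 was tested with the lactate dehydrogenase assay, using chloroquine and artesunate as reference drugs. The index is fusidic acid's IC50 divided by the compound's IC50, both against NF54.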

[2] = test system: Plasmodium falciparum; test: Antiplasmodial activity against chloroquine-sensitive Plasmodium falciparum NF54 by LDH assay; type: functional
In short: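 In vitro test on the chloroquine-sensitive NF54 strain of P. falciparum, read out by the lactate dehydrogenase assay. Reported as IC50. Chloroquine and artesunate were included as reference drugs in all experiments.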

[3] = Selectivity index, ratio of IC50 for CHO cells to IC50 for chloroquine-sensitive Plasmodium falciparum NF54; type: toxicity; settings: hamster, read-out: Ratio IC50
In short: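 IC50 against Chinese hamster ovary cells (cytotoxicity) was divided by IC50 against P. falciparum NF54. NF54 IC50 came from the lactate dehydrogenase assay, with chloroquine and artesunate as references.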

[4] = test system: Plasmodium falciparum; test: Potency index, ratio of fusidic acid IC50 to compound IC50 for chloroquine-resistant Plasmodium falciparum K1; type: functional
[5] = test system: CHO; test: Cytotoxicity against CHO cells; type: cell-based; settings: Cricetulus griseus
[6] = Stability of the compound assessed as Plasmodium falciparum NF54 esterase-mediated fusidic acid release at 0.5 uM up to 48 hrs by LC-MS/MS analysis; type: ADME; settings: plasmodium falciparum nf54, isolated protein
[7] = test system: Plasmodium falciparum; test: Antiplasmodial activity against chloroquine-resistant Plasmodium falciparum K1 by [3H]hypoxanthine incorporation assay; type: functional
In short: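 Multidrug-resistant K1 strain of P. falciparum tested in vitro with a modified [3H]hypoxanthine incorporation assay. IC50 determined. Chloroquine and artesunate served as reference drugs in every experiment.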

[8] = test system: Plasmodium falciparum; test: Antiplasmodial activity against chloroquine-sensitive Plasmodium falciparum D10 infected in erythrocytes after 48 hrs by giemsa staining based assay; type: functional, cell-based; settings: D10, 48 h

Row | SMILES | Ratio IC50 [1] | IC50 [2] [µM] | selectivity ratio [3] | Ratio IC50 [4] | IC50 [5] [µM] | Stability [6] | IC50 [7] [µM] | IC50 [8] [µM]
1 | CC(=O)O[C@H]1C[C@@]2(C)[C@@H](C[C@@H](O)[C@H]3[C@@]4(C)CC[C@@H](O)[C@@H](C)[C@@H]4CC[C@@]32C)/C1=C(\CCC=C(C)C)C(=O)Nc1ccccc1 | 4 - 49 | 1.2 | 74 | 5 - 17 | 89.2 | Stable | 1.4 | 
2 | CC(=O)O[C@H]1C[C@@]2(C)[C@@H](C[C@@H](O)[C@H]3[C@@]4(C)CC[C@@H](O)[C@@H](C)[C@@H]4CC[C@@]32C)/C1=C(\CCC=C(C)C)C(=O)O [FUSIDIC ACID] |  |  | > 3 |  | > 194 |  | 19 | 50
